Source: PubChem
This is a sample that favours compounds with a hit; in the whole collection about 5.8% have one here.
p47phox inh = p47phox (human) inhibition; inhibition, % at 24.7 µM; hit rate 0.53% among 220,000; AID 1274; p47phox/p22phox peptide binding, fluorescence polarization, 2 h;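 active means inhibition above about 30%, limit read from the data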;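 further: 0% = p47phox with labelled peptide and 100% = labelled peptide alone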
WT yeast gro inh = growth inhibition of WT yeast, mitochondrial fusion screen; mitochondrial fusion phenotypic screen, WT strain; hit rate 2.1% among 190,000; inhibition, % at 10 µM; in the data active means inhibition above about 58%; tested in S. cerevisiae
RBBP9 inh = human RBBP9 hydrolase inhibition; recombinant RBBP9, FP-Rh probe fluorescence polarization; inhibition, % at 7.94 µM; hit rate 0.2% among 220,000; AID 1515;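 active means inhibition above the campaign mean of all tested compounds plus 3 SD, cut at about 14% in these data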;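 further: plate controls were DMSO wells with RBBP9 for no effect and wells lacking RBBP9 protein for full effect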
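Test system: recombinant human RBBP9; Timing: 30 min then 45 min, 25 °C; Detection: fluorescence polarization; Control set: RBBP9 with DMSO as uninhibited control, no-protein wells as full inhibition; Compound dosing: one concentration, 7.94 µM nominal, 0.794% DMSO; Probe or stimulus: FP-Rh activity-based probe, 375 nM before mixing.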
14-3-3 Bad PPI = disrupts binding of bovine 14-3-3 zeta to phospho-Bad peptide; P63103; TR-FRET 14-3-3zeta/Dy647-pBad peptide displacement, 1 h; inhibition, % at 21.7 µM; hit rate 0.71% among 220,000; AID 781;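 active means inhibition above about 70%, limit read from the data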;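 further: 0% = full 14-3-3 plus peptide FRET controls and 100% = background without 14-3-3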
Cl transport mod = KCC2 (human) Cl- transport modulation; Q9H2X9; AID 1456; KCC2 cells, thallium flux FluoZin-2 fluorescence; hit rate 2.2% among 190,000; B-score of Tl+ flux slope (higher = more flux/activation; lower = inhibition) at 10 µM;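 active means thallium flux slope and its plate-corrected score both differing from the plate sample mean at a set confidence after two filtering rounds, in either direction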;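 further: slope of fluorescence scaled to starting intensity during 10 to 20 s after thallium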
Target sequence (Q9H2X9 whole entry, looked up): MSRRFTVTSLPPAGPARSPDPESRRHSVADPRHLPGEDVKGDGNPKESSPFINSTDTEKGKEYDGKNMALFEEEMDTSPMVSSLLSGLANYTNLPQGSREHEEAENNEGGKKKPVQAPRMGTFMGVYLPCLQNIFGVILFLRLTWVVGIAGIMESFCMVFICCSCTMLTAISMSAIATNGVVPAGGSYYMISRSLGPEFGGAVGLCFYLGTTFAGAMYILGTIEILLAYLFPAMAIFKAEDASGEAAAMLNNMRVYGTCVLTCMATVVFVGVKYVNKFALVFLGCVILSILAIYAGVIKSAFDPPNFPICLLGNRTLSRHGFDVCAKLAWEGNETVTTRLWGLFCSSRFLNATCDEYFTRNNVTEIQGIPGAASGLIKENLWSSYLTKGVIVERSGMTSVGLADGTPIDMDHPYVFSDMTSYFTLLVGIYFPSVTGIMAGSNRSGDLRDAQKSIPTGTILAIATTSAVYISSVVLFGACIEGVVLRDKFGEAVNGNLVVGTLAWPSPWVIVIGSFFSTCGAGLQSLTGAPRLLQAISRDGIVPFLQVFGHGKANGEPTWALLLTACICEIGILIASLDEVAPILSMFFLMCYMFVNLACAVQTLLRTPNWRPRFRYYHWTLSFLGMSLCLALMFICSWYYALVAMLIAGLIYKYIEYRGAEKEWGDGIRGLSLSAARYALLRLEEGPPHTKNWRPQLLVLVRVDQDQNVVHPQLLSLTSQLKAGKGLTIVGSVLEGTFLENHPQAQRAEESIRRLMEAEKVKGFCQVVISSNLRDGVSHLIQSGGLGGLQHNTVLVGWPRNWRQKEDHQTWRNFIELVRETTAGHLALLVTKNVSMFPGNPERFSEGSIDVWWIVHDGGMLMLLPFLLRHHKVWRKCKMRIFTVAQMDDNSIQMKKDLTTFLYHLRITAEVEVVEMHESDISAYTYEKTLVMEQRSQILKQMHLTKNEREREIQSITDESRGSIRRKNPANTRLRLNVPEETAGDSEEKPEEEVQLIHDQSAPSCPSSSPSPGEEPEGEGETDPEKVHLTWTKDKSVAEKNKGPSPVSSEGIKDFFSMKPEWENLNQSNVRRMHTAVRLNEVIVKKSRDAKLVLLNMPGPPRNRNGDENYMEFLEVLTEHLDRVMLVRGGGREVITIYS
ROMK primary = modulates human ROMK potassium channel activity; P48048; Tet-inducible ROMK, thallium flux fluorescence; actives lie on both sides; B-score at 10 µM; hit rate 2% among 130,000;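 active means signal ratio slope over the read window, or its plate-corrected B-score, at least 3 SD from the plate mean, either direction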;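 further: B-score of the F/F0 ratio slope over 7 to 12 s after thallium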
* marks the source's active call; other numbers are inactive results; nt = not tested or not shown; [ ] = dose if it differs, or a comment.

SMILES	p47phox inh	WT yeast gro inh	RBBP9 inh	14-3-3 Bad PPI	Cl transport mod	ROMK primary
O=C(Nc1ccccn1)c1ccco1	-2	70*	-4	-10	-0.27	nt
CCC1CCC(NC(=O)Nc2cccc(OC)c2)CC1 (centres undefined)	-1	24	-2	-3	-1.1	-0.67
CC1CCC2(CC1)NC(=O)N(CC(=O)c1cn(CCC#N)c3ccccc13)C2=O (centres undefined)	5	nt	-14	2	1.5	nt
N#Cc1c(NC(=S)NC(=O)C2CCCC2)sc2c1CCCCC2	-29	66*	-3	5	-0.0035	nt
O=C(O)CC1(CC(=O)NCc2cc(F)cc3c2OCOC3)CCCCC1	-2	nt	-5	1	1.1	nt
Cc1cc(C)c2c(=O)n(CC(=O)NC3CCCC3)sc2n1	42*	nt	-20	-2	-0.57	nt
CC1CCCN(Cc2nc3c(c(=O)n(C)c(=O)n3C)n2CC(N)=O)C1 (centres undefined)	-4	98*	-8	1	nt	nt
CC1(C)CC(c2nc(-c3ccc(Cl)cc3)cs2)CCS1 (centres undefined)	-8	66*	-4	-6	1.7	nt
CC(C)(C)OC(=O)N1CCC(C(=O)N[C@@H](Cc2ccccc2)C(=O)O)(c2ccccc2)CC1	9	-1	-4	5	1.4	0.25
CC(C)COC(=O)c1cccc2c1-c1ccccc1/C2=N\O	-1	62*	-22	17	0.33	0.025
Cc1cccc2cc(C#N)c(SCCN3CCCCC3)nc12	nt	nt	-8	nt	3.6*	-1.1
CCOC(=O)C1=C(c2ccccc2)Nc2ncnn2C1c1ccc(C(=O)O)cc1 (centres undefined)	-9	nt	-7	3	1.2	nt
N=c1c2c(ncn1Cc1ccco1)Oc1c(ccc3ccccc13)C2c1ccccc1 (centres undefined)	-9	69*	-27	-12	-0.42	0.29
CCCC(C)NC(=S)Nc1cc(C)cc(C)c1 (centres undefined)	-1	73*	-5	-8	0.12	nt
COC(=O)COc1ccc(C)cc1-n1nc2ccccc2n1	-2	74*	-11	2	nt	nt
CCS(=O)(=O)Nc1ccc(-c2cc(-c3ccccc3)c3cc(C)ccc3n2)cc1	-9	90*	-27	1	-0.071	nt
CCn1cc(C(=O)OCC(=O)c2cc(C)n(-c3cccc(C(F)(F)F)c3)c2C)c(=O)c2ccc(C)nc21	-52	68*	1	-6	-0.0024	-1.7
CCOc1ccc2c(c1)nc(SCC(=O)c1cccs1)n2C	-4	-8	2	73*	-0.6	nt
[N-]=[N+]=CC(=O)CC(c1ccccc1)N1C(=O)c2ccccc2C1=O (centres undefined)	51*	0	2	-5	nt	0.33
O=[N+]([O-])c1ccc(N/N=C/c2sc(N3CCOCC3)nc2-c2ccccc2)c(S(=O)(=O)Nc2ccccc2Cl)c1	-94	24	6	4	-1.4	-5*
COc1cc(OC)c(OC)cc1CN(C)C(c1ccccc1)c1nnnn1-c1ccccc1C (centres undefined)	5	24	-5	49	-0.93	nt
Cc1cccc(N2C(=O)CC(N3CCN(c4ccccn4)CC3)C2=O)c1 (centres undefined)	-2	-17	3	-4	0.67	0.069
COc1ccc([N+](=O)[O-])cc1N(CC(=O)Nc1ccccc1C(=O)NC(C)C)S(C)(=O)=O	-9	-1	1	8	-0.033	1.6
COc1ccc(NC(=O)Nc2c(SC)nsc2SC)cc1	3	10	-13	5	0.042	0.66
COc1cc(OC)c(C2=NOC(C(=O)NCc3cccs3)C2)cc1Cl (centres undefined)	-7	-13	-8	-6	-0.66	2.7
COC(=O)CNC(=O)CNC(=O)c1nn(-c2ccc(OC)c(Cl)c2)c(=O)c2ccccc12	-19	76*	-2	-8	-0.037	nt
COc1ccc(OCC(=O)NNC(=O)c2cccc(O)c2)cc1	-10	8	0	-7	-0.047	-0.15
O=C1CSC(=S)N1N1C(=O)c2cccc([N+](=O)[O-])c2C1=O	-15	4	2	14	-0.75	1.2
COc1ccccc1NC(=S)N(Cc1cccs1)C1CCCC1	2	75*	-4	-3	-1.3	-0.79
